RGS4 pot: potentiators or activators of RGS4; HEK293 M3R/inducible RGS4, carbachol calcium flux Fluo4; stronger effect = lower value; B-score at 10 µM; actives 0.92% (n = 310,000);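 active = B-score of the integrated calcium signal more than 4 SD below the library mean, with starting fluorescence not abnormally high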;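 note: negative B-score means reduced calcium response which marks RGS4 activation or potentiation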
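Reagent: ECmax carbachol challenge; Test system: M3R-expressing HEK293 line, RGS4 induced by doxycycline; Schedule: overnight RGS4 induction, 30 min dye load 37 °C, 20 min compound RT; Detection: calcium dye Fluo4 fluorescence; Read-out: Agonist-evoked peak-minus-minimum fluorescence over baseline, integrated ratio, B score.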
MrgX1 allo act: human MrgX1 positive allosteric modulation, primary screen; Q96LB2; MrgX1-HEK293, Fluo-4 calcium flux, FDSS; stronger effect = higher value; B-score at 10 µM; actives 0.63% (n = 310,000);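 active = plate-corrected calcium response at least 3 library SD above typical, normal starting fluorescence, not activating the receptor alone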;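 note: compound read alongside a low EC10 to EC30 dose of BAM8-22 agonist; peak minus trough fluorescence over baseline measured at the second addition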
Target sequence (Q96LB2 whole entry, looked up): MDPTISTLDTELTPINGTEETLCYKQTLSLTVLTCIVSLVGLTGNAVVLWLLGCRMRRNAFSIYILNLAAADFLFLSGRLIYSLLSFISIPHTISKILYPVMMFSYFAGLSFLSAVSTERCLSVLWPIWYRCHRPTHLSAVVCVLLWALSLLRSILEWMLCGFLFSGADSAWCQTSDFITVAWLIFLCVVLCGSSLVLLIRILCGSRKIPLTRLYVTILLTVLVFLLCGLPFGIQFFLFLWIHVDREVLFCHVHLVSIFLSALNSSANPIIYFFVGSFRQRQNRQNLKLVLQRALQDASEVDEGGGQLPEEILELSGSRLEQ
MrgX1 antagonist: antagonists of human MrgX1 receptor. actives 1.3% (n = 310,000). AID 588676. B-score at 10 µM. Q96LB2. MRGX1-HEK293 calcium flux, Fluo-4, BAM8-22 antagonism; stronger effect = lower value;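 active = calcium-response B-score plate-corrected more than 3 library SD below zero, starting fluorescence within 5 deviations, no agonist response on first addition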;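 note: peak minus trough fluorescence over baseline after final BAM8-22 challenge near maximal dose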
RGS4 block: inhibitors of human RGS4; P49798; HEK293 M3R/RGS4 inducible, Fluo-4 calcium flux; stronger effect = higher value; triggered by carbachol at its EC20; B-score at 10 µM; actives 0.45% (n = 310,000);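 active = B-score, a plate-corrected calcium signal, over three deviations above library mean, with baseline fluorescence within five deviations of library mean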;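 note: RGS4 expression induced by doxycycline in cells with stable M3 receptor; B-score is computed from the integrated fluorescence ratio over baseline after carbachol; higher B-score means a larger calcium signal and so more RGS4 inhibition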
Target sequence (P49798 whole entry, looked up): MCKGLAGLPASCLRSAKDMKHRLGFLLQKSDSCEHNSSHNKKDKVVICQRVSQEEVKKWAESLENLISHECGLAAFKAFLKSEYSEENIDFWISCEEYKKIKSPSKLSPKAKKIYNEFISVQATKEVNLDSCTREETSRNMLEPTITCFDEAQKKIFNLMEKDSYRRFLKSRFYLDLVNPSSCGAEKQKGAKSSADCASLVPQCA
Kir21 inh: Kir2.1 (mouse) channel inhibition; P35561; B-score at 10 µM; HEK293-Kir2.1, FluxOR thallium flux fluorescence; stronger effect = lower value; actives 0.85% (n = 310,000); AID 1672;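 active = fluorescence ratio B-score at or below minus 3 SD of library scores, with starting-brightness B-score within 2 SD, cut at about -4.2 in these data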;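 note: channel flux triggered by added potassium and thallium sulfate stimulus; B-score of peak minus minimum fluorescence over baseline after thallium stimulus; more negative B-score means stronger Kir2.1 block with less thallium influx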
MrgX1 agonist: agonists of human MrgX1 receptor | Q96LB2 | MrgX1-HEK293 cells, Fluo-4 calcium fluorescence, agonist mode; stronger effect = higher value | B-score at 10 µM | actives 0.44% (n = 310,000) | AID 588627;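 active = calcium response B-score plate-corrected fluorescence ratio at least 3 library SD, with starting fluorescence B-score inside 5 SD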
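times = overnight plating, then 30 min 37 °C plus 30 min room-temperature dye loading | assay system = stable human MrgX1 HEK293 cell line | input = fifteen thousand cells per well | signal = kinetic calcium dye fluorescence, Fluo-4 NW | dosing = compound delivered in addition one of three | read-out = B-scored fluorescence response ratio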
MrgX1 PAM conf: reconfirmed allosteric activator of human MrgX1 receptor; activation (ratio percentage), % at 10 µM; actives 13% (n = 1,200); shares compounds with MrgX1 allo act; MrgX1-HEK293, Fluo-4 calcium fluorescence, FDSS;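 active = ratio at least 3 SD above the weak peptide control, stable starting fluorescence, no direct agonism earlier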;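 note: compound followed by low BAM8-22 agonist challenge near EC20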
MrgX1 antag conf: reconfirmed antagonist of human MrgX1 receptor signaling; shares compounds with MrgX1 antagonist; MrgX1-HEK293, BAM8-22 calcium flux, Fluo-4; stronger effect = lower value; remaining BAM8-22 calcium response % of control (stronger effect = lower value), % at 10 µM; actives 19% (n = 2,300);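 active = remaining agonist calcium response no higher than 100% minus 3 SD of agonist-only control wells, with starting fluorescence near control levels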;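 note: agonist BAM8-22 given at a near maximal EC90 to ECmax level; peak minus minimum fluorescence divided by baseline after agonist addition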
HEK293 Ca flux: MrgX1 antagonist counter-screen hit in parental HEK293 cells | AID 624111 | Fluo-4 calcium fluorescence, FDSS | shares compounds with MrgX1 antagonist | fluorescence ratio F(max-min)/F0 at 10 µM | actives 2% (n = 4,000);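 active = duplicate-averaged calcium fluorescence ratio at least three times the standard deviation of buffer wells, a nonspecific response in parental cells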
HEK293 Ca counter: MrgX1 allosteric activator counter-screen hit in parental HEK293 cells | shares compounds with MrgX1 antagonist | parental HEK293 calcium flux, Fluo-4 fluorescence ratio; stronger effect = higher value | fluorescence ratio F(max-min)/F0 at 10 µM | actives 0.4% (n = 4,000) | AID 624114;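 active = calcium fluorescence ratio, averaged over duplicates, at least 3 SD of the buffer-well ratio, meaning a nonspecific response in receptor-free cells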;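 note: untransfected parental HEK293 lacking MrgX1 used as counterscreen for MrgX1 allosteric activators; fluorescence change taken during the second addition on a kinetic imager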
HEK293 Ca cntr2: activity in parental HEK293 cells lacking MrgX1 receptor | AID 624115 | actives 8.7% (n = 4,000) | shares compounds with MrgX1 antagonist | Fluo-4 calcium fluorescence (FDSS); stronger effect = higher value | fluorescence ratio F(max-min)/F0 at 10 µM;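 active = calcium fluorescence ratio at least three times the spread of buffer wells, meaning a non-specific response in parental cells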
The depositor's hits bear a star; i = inactive; . = not tested or not shown. An excerpt weighted towards active compounds, which were near 4.1% of everything screened.

SMILES	RGS4 pot	MrgX1 allo act	MrgX1 antagonist	RGS4 block	Kir21 inh	MrgX1 agonist	MrgX1 PAM conf	HEK293 Ca flux	HEK293 Ca counter	HEK293 Ca cntr2	others
Cc1sc2ncnc(N3CCCCC3)c2c1C	i	6.8*	i	i	-0.71	i	i	i	i	i
COc1ccc(OC)c(-c2csc(NC(=O)Cc3ccc(OC)c(OC)c3)n2)c1	i	i	i	i	0.69	i	.	.	.	.
CC(NC(=O)CCCc1c[nH]c2ccccc12)c1ccc(F)cc1 (centres undefined)	i	i	i	i	-3.3	i	.	.	.	.
CC(=Nc1ccc(O)cc1)c1sc2ccccc2c1O	i	39*	i	i	0.72	i	i	i	i	i
O=C(Cc1c(F)cccc1Cl)Nc1nc2ccccc2s1	i	21*	i	i	-0.82	i	i	i	i	i
O=C(Nc1ccc(Br)cc1)c1cccc(S(=O)(=O)Nc2ccccn2)c1	i	i	i	i	1.1	i	.	.	.	.
Cc1ccc(-c2csc(NC(=O)C3CC=CCC3C(=O)O)c2C(=O)OC(C)C)cc1 (centres undefined)	i	7.3*	i	i	0.04	i	i	i	i	i
COc1cc(SC)ccc1C(=O)NCc1ccc(C)cc1	i	6.5*	i	i	-0.41	i	i	i	i	i
O=C(Nc1nnc(-c2ccco2)o1)c1cccc(Cl)c1	i	7.5*	i	i	-0.91	i	i	i	i	i
O=C(NCc1cccc(Cl)c1)c1ccc(CS(=O)Cc2ccccc2Cl)o1 (centres undefined)	i	i	i	i	-0.34	i	.	.	.	.
COc1ccc(-c2csc(NC(=O)C3CSC4(C)CCC(=O)N34)n2)cc1OC (centres undefined)	i	11*	i	i	3	i	9.1%*	i	i	i
COc1ccc(-c2nn(-c3ccccc3)cc2CO)cc1	i	10*	i	i	0.84	i	i	i	i	i
COC(=O)c1cc(OC)c(OC)cc1NC(=O)c1cnccn1	i	.	.	i	0	.	.	.	.	.
COc1cccc(C(=O)COc2cccc(NC(=O)c3ccco3)c2)c1	i	6.6*	i	i	-0.52	i	i	i	i	i
CCCCOc1ccc(CN(CCO)CCO)cc1[N+](=O)[O-]	i	i	i	i	-0.68	i	.	.	.	.
COc1cc2ncnc(NCc3ccc(C)o3)c2cc1OC	i	i	i	i	-0.54	i	.	.	.	.
CCN(c1cccc(C)c1)S(=O)(=O)c1ccc2c(c1)NC(=O)CCS2	i	i	i	i	0.77	i	.	.	.	.
Cc1ccc(Cn2ncc3c(N4CCN(Cc5ccc(Cl)cc5)CC4)ncnc32)cc1	i	8.4*	-12*	i	1.1	i	i	i	i	i	MrgX1 antag conf=84%*
CCN(CC)CC(O)CN1c2ccccc2Sc2ccccc21 (centres undefined)	i	i	i	i	-3.6	i	.	.	.	.

Screening data (PubChem BioAssay)
